Assay results published in paper PMC4656071 (Biochemical pharmacology, 2015).
Values belong to the molecule of their own block, whether it stands above or below them.

Assays:
sEH = conditions: cited from earlier work
CYP 3A4 = format: in vitro ADME, human; conditions: 10 uM ketoconazole, 30 min, 37°C
[1] = animal models; cited from earlier work
[2] = format: in vitro ADME, rat, human; conditions: incubated in vitro without NADPH
[3] = Blood level-time course of AEPU and its metabolites after oral dosing in mice; format: in vivo, male swiss webster mice
CYP2D6 = assay: Recombinant human CYPs incubation, CYP2D6; format: in vitro ADME; conditions: 1 μM AEPU, 20 pmol/ml CYP, 30 min
Summary of the method: (§1)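 Recombinant human CYPs (20 pmol/ml) with 1 μM test compound in 100 mM sodium phosphate pH 7.4, preincubated 5 min at 37 °C. NADPH-generating system added; incubated 0 and 30 min. Stopped with 200 nM internal standard in methanol; LC-MS/MS. Metabolites compared as response-area ratio to internal standard.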

CYP3A4 = assay: Recombinant human CYPs incubation, CYP3A4; format: in vitro ADME; conditions: 1 μM AEPU, 20 pmol/ml CYP, 30 min
Summary of the method: as §1

[4] = 5 mg/kg for mouse and rat, 0.3 mg/kg for dog; cited from earlier work
Human sEH = molecular target: T1, Human sEH (Homo sapiens, UniProt P34913); assay: sEH activity assay; format: biochemical; conditions: fluorescent assay for sEH inhibition, from Table 3 (human and mouse sEH)
T1 sequence (P34913 1-555): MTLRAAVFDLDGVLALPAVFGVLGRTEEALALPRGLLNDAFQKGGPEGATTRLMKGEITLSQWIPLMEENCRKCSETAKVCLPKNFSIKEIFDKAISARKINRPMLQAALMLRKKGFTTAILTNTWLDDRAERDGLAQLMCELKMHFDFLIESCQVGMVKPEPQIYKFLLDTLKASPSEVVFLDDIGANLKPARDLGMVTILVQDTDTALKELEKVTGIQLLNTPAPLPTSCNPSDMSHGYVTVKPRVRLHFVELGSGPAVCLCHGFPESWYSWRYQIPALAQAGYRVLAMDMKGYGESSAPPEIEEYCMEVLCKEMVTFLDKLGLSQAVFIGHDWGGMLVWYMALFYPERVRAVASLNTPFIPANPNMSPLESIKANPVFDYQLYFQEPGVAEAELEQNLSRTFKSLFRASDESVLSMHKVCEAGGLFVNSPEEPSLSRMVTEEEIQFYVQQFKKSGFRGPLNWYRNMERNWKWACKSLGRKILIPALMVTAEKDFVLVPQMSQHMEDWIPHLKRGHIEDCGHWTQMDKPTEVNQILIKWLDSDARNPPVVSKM

[5] = In vivo metabolism study of AEPU, rat urine by LC-MS; design: species or system rat (Sprague Dawley); conditions: rats, oral 10 mg/kg AEPU, urine 24 h after treatment

Structure (SMILES): O=C(O)CCCNC(=O)NC12CC3CC(CC(C3)C1)C2 [4-(3-adamantan-1-yl-ureido)butanoic acid]
- inhibitory potency on sEH (in words) (sEH): very weak

- metabolism of AEPU in human liver S9 fraction with ketoconazole (CYP 3A4): ceased
- metabolite formation in vitro without NADPH [2]: failed to generate metabolites
- metabolism in vivo (in words) ([3]; oral 10 mg/kg, multiple metabolites observed after 30 minutes): metabolized rapidly
- role of CYP2D6 in the in vitro metabolism of AEPU (CYP2D6): minor enzyme
- role of CYP3A4 in the in vitro metabolism of AEPU (CYP3A4): major enzyme
Structure (SMILES): CCOCCOCCOCCCCCNC(=O)NC12CC3CC(CC(C3)C1)C2 [AEPU, 1-adamantan-1-yl-3-(5-(2-(2-ethoxyethoxy)ethoxy)pentyl)urea]
- blood level of AEPU through the whole time course [1]: undetectable
- area under curve after oral administration, comparison of species [4]: largest area under curve for dog, and then rat, while under detection limitation for mouse

- potency lower compared to AEPU (Human sEH): 30–100 fold
Structure (SMILES): CCOCCOCCOCCCCCNC(=O)NC12CC3CC(CC(O)(C3)C1)C2 [M2]

Structure (SMILES): O=C(O)CCNC(=O)NC12CC3CC(CC(C3)C1)C2 [M15, 3-(3-adamantyl-ureido)-propanoic acid]
- occurrence in rat urine [5]: major metabolite
- blood level 6 hours post administration ([3]; oral 10 mg/kg AEPU, mouse whole blood, 6 hours): under the detection limitation
